Source: ChEMBL document CHEMBL1149910, “2-(6-aryl-3(Z)-hexen-1,5-diynyl)anilines as a new class of potent antitubulin agents” (J Med Chem, 2008)
Calls of active or inactive are those of the source. The calls are words filed in the database; no cut-off is given here.

Tests used:
MDA-MB-231 [1] = experiment: Effect on regrowth of depolymerized microtubule in human MDA-MB-231 cells after drug withdrawal; type: functional, cell-based; conditions: TDE = time-dependent effect
How it was run: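 MDA-MB-231/ATCC cells on coverslips were treated at 36 µM in DMEM for 2 h at 37 °C, with nocodazole 20 µM and colchicine 5 µM as controls. Drug was then washed out with PBS and cells incubated in prewarmed DMEM at 37 °C. Cells were fixed at set time points and immunostained for α-tubulin and ninein with DAPI counterstain.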

MDA-MB-231 [2] = experiment: Cell cycle arrest in human MDA-MB-231 cells assessed as accumulation of 4N cells at 3.6 uM after 72 hrs by flow cytometry; type: functional
MDA-MB-231 [3] = experiment: Cell cycle arrest in human MDA-MB-231 cells assessed as accumulation of 4N cells at 27.0 uM after 24 hrs by flow cytometry; type: functional
MDA-MB-435 [4] = experiment: (§1) Cytotoxicity against human MDA-MB-435 cells; type: functional
How it was run: (§2)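 Tested in the NCI in vitro antitumor screening protocol across a tumor cell line panel. GI₅₀ is the concentration producing a 50% reduction in cell growth.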

EKVX = experiment: Cytotoxicity against human EKVX cells; type: functional; how it was run: as §2
K562 [5] = experiment: Cell cycle arrest in human K562 cells assessed as accumulation at S phase at 50 uM after 24 hrs by flow cytometry; type: functional
How it was run: (§3)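 K-562 human leukemia cells were grown in RPMI 1640 with 10% fetal calf serum, glutamine and penicillin/streptomycin at 37 °C in 5% CO₂. Cells were exposed to compound at 50 µM for 24 h, then pelleted and PBS-washed. They were fixed in ice-cold ethanol for 30 min, treated with 1 mg/mL RNase A at 37 °C for 30 min, and stained with propidium iodide and Triton X-100 for 30 min at room temperature in the dark. Per-phase and sub-G1 percentages came from flow cytometry gating.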

SW-620 = experiment: Cytotoxicity against human SW620 cells; type: functional; how it was run: as §2
MDA-MB-231 [6] = experiment: Cell cycle arrest in human MDA-MB-231 cells assessed as accumulation at sub-G1 phase at 9.0 uM after 24 hrs by flow cytometry; type: functional
IGROV-1 = experiment: Cytotoxicity against human IGROV1 cells; type: functional; how it was run: as §2
MDA-MB-231 [7] = experiment: Cell cycle arrest in human MDA-MB-231 cells assessed as accumulation of >4N cells at 9.0 uM after 24 hrs by flow cytometry; type: functional
How it was run: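 MDA-MB-231/ATCC cells were grown in DMEM with 10% fetal bovine serum, […], 1% nonessential amino acids, penicillin and streptomycin at 37 °C in 5% CO₂. They were exposed to 3.6, 9.0, 18, 27 or 36 µM for 24 or 72 h, with colchicine as control. DNA content was then read by flow cytometry, and […] cells were scored.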

K562 [8] = experiment: Cell cycle arrest in human K562 cells assessed as accumulation at G0/G1 phase at 50 uM after 24 hrs by flow cytometry; type: functional; how it was run: as §3
SK-OV-3 = experiment: Cytotoxicity against human SK-OV3 cells; type: functional; how it was run: as §2
MOLT-4 = experiment: Cytotoxicity against human MOLT4 cells; type: functional; how it was run: as §2
MDA-MB-231 [9] = experiment: Cell cycle arrest in human MDA-MB-231 cells assessed as accumulation at sub-G1 phase at 3.6 uM after 72 hrs by flow cytometry; type: functional
MDA-MB-231 [10] = experiment: Cell cycle arrest in human MDA-MB-231 cells assessed as accumulation at sub-G1 phase at 18.0 uM after 72 hrs by flow cytometry; type: functional
LOX IMVI = experiment: Cytotoxicity against human LOXIMVI cells; type: functional; how it was run: as §2
MDA-MB-435 [11] = experiment: as §1; type: functional; how it was run: as §2; remark: listed apart in the source
SR = experiment: Cytotoxicity against human SR cells; type: functional; how it was run: as §2
[12] = system: MDA-MB-231 (Homo sapiens); experiment: Induction of apoptosis in human MDA-MB-231 cells assessed as induction of caspase 9 activation at 36 uM after 72 hrs by colorimetric assay relative to control
MDA-MB-231 [13] = experiment: Cell cycle arrest in human MDA-MB-231 cells assessed as accumulation at sub-G1 phase at 27.0 uM after 72 hrs by flow cytometry; type: functional
SK-MEL-28 = experiment: Cytotoxicity against human SK-MEL28 cells; type: functional
How it was run: (§4)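 Tested in the NCI in vitro antitumor screening protocol against human tumour cell lines.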

MDA-MB-231 [14] = experiment: Cell cycle arrest in human MDA-MB-231 cells assessed as accumulation of 2N cells at 27.0 uM after 24 hrs by flow cytometry; type: functional
SK-MEL-2 = experiment: Cytotoxicity against human SK-MEL2 cells; type: functional; how it was run: as §4
RPMI-8226 = experiment: Cytotoxicity against human RPMI8226 cells; type: functional; how it was run: as §2
MDA-MB-231 [15] = experiment: Cell cycle arrest in human MDA-MB-231 cells assessed as accumulation of 2N cells at 9.0 uM after 24 hrs by flow cytometry; type: functional
SNB-19 = experiment: Cytotoxicity against human SNB19 cells; type: functional; how it was run: as §2
MDA-MB-231 [16] = experiment: Cell cycle arrest in human MDA-MB-231 cells assessed as accumulation of >4N cells at 36.0 uM after 72 hrs by flow cytometry; type: functional
MDA-MB-231 [17] = experiment: Effect on microtubule depolymerization in human MDA-MB-231 cells at 18 uM after 2 hrs; type: functional, cell-based
How it was run: (§5)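 MDA-MB-231/ATCC cells grown on glass coverslips (1 × 10⁴ cells) for 24 h, then exposed to 3.6, 9, 18, 27 or 36 µM at 37 °C for 2 h. Fixed in 4% paraformaldehyde, permeabilized with Triton X-100, and immunostained for α-tubulin and ninein with DAPI counterstain. Interphase microtubule networks compared with untreated cells by confocal microscopy.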

[18] = system: MDA-MB-231 (Homo sapiens); experiment: Induction of apoptosis in human MDA-MB-231 cells assessed as induction of caspase 8 activation at 36 uM after 72 hrs by colorimetric assay relative to control
MDA-MB-231 [19] = experiment: Effect on microtubule depolymerization in human MDA-MB-231 cells assessed as disorganized microtubule cytoskeleton at 3.6 uM after 2 hrs relative to control; type: functional, cell-based; how it was run: as §5
HCT-116 = experiment: Cytotoxicity against human HCT116 cells; type: functional; how it was run: as §2
MDA-MB-231 [20] = experiment: Cytotoxicity against human MDA-MB-231 cells; type: functional; how it was run: as §2
MDA-MB-231 [21] = experiment: Effect on microtubule depolymerization in human MDA-MB-231 cells at 27 uM after 2 hrs; type: functional, cell-based; how it was run: as §5
SK-MEL-5 = experiment: Cytotoxicity against human SK-MEL5 cells; type: functional; how it was run: as §2
[22] = read-out: LC50 (the source's name)

Nc1ccccc1C#C/C=C\C#Cc1ccccc1C(F)(F)F
Activity (MDA-MB-231 [1]): tde | Activity (MDA-MB-231 [2]): 19.2% | Activity (MDA-MB-231 [3]): 30.7% | GI50 (MDA-MB-435 [4]): 0.4 µM | TGI (MDA-MB-435 [4]): 0.53 µM | GI50 (EKVX): 0.358 µM | TGI (EKVX): 12.4 µM | CC50 (EKVX; [22]): 40.4 µM | Activity (K562 [5]): 19.3% | GI50 (SW-620): 0.479 µM | TGI (SW-620): 19.7 µM | CC50 (SW-620; [22]): 69.2 µM | Activity (MDA-MB-231 [6]): 23.1% | GI50 (IGROV-1): 0.349 µM | TGI (IGROV-1): 31.1 µM | CC50 (IGROV-1; [22]): > 100 µM | Activity (MDA-MB-231 [7]): 34% | Activity (K562 [8]): 6.7% | GI50 (SK-OV-3): 0.888 µM | TGI (SK-OV-3): 24.7 µM | CC50 (SK-OV-3; [22]): 98.7 µM | GI50 (MOLT-4): > 100 µM | TGI (MOLT-4): > 100 µM | CC50 (MOLT-4; [22]): > 100 µM | Activity (MDA-MB-231 [9]): 47.2% | Activity (MDA-MB-231 [10]): 62.5% | GI50 (LOX IMVI): 0.499 µM | TGI (LOX IMVI): 10.5 µM | CC50 (LOX IMVI; [22]): 46.2 µM | GI50 (MDA-MB-435 [11]): 0.398 µM | GI50 (SR): 0.247 µM | TGI (SR): 0.691 µM | CC50 (SR; [22]): > 100 µM | fold change (FC) [12]: 3.9 | Activity (MDA-MB-231 [13]): 65.4% | TGI (SK-MEL-28): 30.1 µM | CC50 (SK-MEL-28; [22]): 80.2 µM | Activity (MDA-MB-231 [14]): 9.3% | TGI (SK-MEL-2): 26.5 µM | CC50 (SK-MEL-2; [22]): 67.2 µM | GI50 (RPMI-8226): 0.738 µM | TGI (RPMI-8226): > 100 µM | CC50 (RPMI-8226; [22]): > 100 µM | Activity (MDA-MB-231 [15]): 9.3% | GI50 (SNB-19): 11.3 µM | TGI (SNB-19): 39.9 µM | CC50 (SNB-19; [22]): > 100 µM | Activity (MDA-MB-231 [16]): 9.7% | Activity (MDA-MB-231 [17]): Active | fold change (FC) [18]: 4 | Activity (MDA-MB-231 [19]): Active | GI50 (HCT-116): 0.423 µM | TGI (HCT-116): 12.5 µM | CC50 (HCT-116; [22]): 47.4 µM | GI50 (MDA-MB-231 [20]): 0.4 µM | TGI (MDA-MB-231 [20]): 1.68 µM | CC50 (MDA-MB-231 [20]; [22]): 36.5 µM | Activity (MDA-MB-231 [21]): Active | GI50 (SK-MEL-5): 0.541 µM | TGI (SK-MEL-5): 15 µM | CC50 (SK-MEL-5; [22]): 42.2 µM
